Test results: paper PMC7647958 (Molecular imaging and biology, 2020)

Tests used:
[1] = PET imaging, radioactivity remaining in the body; format: in vivo, mouse; settings: 4 h p.i., i.v., PET imaging studies, tumor-bearing mice, n = 4; mean ± SD
How it was run: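 Mice bearing xenografts (paired DX3puroβ6/DX3puro or BxPC-3) received 5–7 MBq radiotracer i.v. via tail vein, with mass held at 0.175 nmol (7 nmol/kg for a 25-g mouse). Two mice per scan lay prone under 1.5–2.0 % isoflurane (n = 4/radiotracer). Static PET scans: 15 min at 1, 2, 4 h and 30 min at 6 h p.i., plus CT. Body-retained radioactivity was decay corrected.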

[2] = tested on: BxPC-3 [αvβ6(+)] cells; experiment: Cell binding and internalization, BxPC-3 cells; format: cell-based; settings: 60 min; n = 4; mean ± SD
How it was run: (§1)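 Tubes were pretreated with non-fat milk (0.5 % w/v in PBS). DX3puro cells were kept in DMEM with puromycin (2 μg/ml); BxPC-3 cells were kept in RPMI. Both media had 10 % heat-inactivated FBS and 1 % PSG, at 37 °C and 5 % CO2. Integrin expression was checked by flow cytometry beforehand. Radiotracer binding and internalization ran 60 min (n = 4) and are reported as fraction of total radioactivity.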

[3] = tested on: DX3puro [αvβ6(−)] cells; experiment: Cell binding and internalization, DX3puro cells; format: cell-based; settings: 60 min; n = 4
How it was run: as §1

[4] = Serum stability, human serum; format: in vitro ADME
How it was run: (§2)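 Formulated radiotracer (12.5–25 μl, 2–6 MBq) was added to 0.5 ml of either human or mouse serum and incubated at 37 °C in a sealed tube. At each time point an aliquot was withdrawn and serum proteins were precipitated. The supernatant was analysed by HPLC for intact radiotracer.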

[5] = Serum stability, mouse serum; format: in vitro ADME
How it was run: as §2

[6] = Biodistribution in mice bearing paired DX3puroβ6/DX3puro xenograft tumors; format: in vivo; settings: female, athymic nude, mouse, iv, 0.175 nmol per injection, total radioactivity; for tissue uptake at 1 h: 1 h p.i.
How it was run: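 Female athymic nude mice carried 3 × 10^6 DX3puro and 3 × 10^6 DX3puroβ6 cells s.c. in DMEM on opposite flanks; studies began at ~0.5 cm tumor diameter. Radiotracer at 1.5–3.3 MBq/animal was given i.v. via tail vein under isoflurane, with mass held at 0.175 nmol by adding nonradioactive peptide. Tissues were taken at 1, 2, 4 or 2, 4, 6 h p.i. (n = 3–4), rinsed and γ-counted; results are decay-corrected % ID/g.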

With `CC(C)C[C@H](NC(=O)[C@H](CC(=O)O)NC(=O)CNC(=O)[C@H](CCCNC(=N)N)NC(=O)[C@H](CC(C)C)NC(=O)[C@H](CC(N)=O)NC(=O)[C@@H]1CCCN1C(=O)[C@@H](NC(=O)[C@H](C)NC(=O)[C@H](CC(N)=O)NC(=O)CCOCCOCCOCCOCCOCCOCCOCCOCCOCCOCCOCCOCCOCCOCCOCCOCCOCCOCCOCCOCCOCCOCCOCCOCCOCCOCCOCCOCCNC(=O)CN1CCN(CC(=O)O)CCN(CC(=O)O)CC1)C(C)C)C(=O)N[C@@H](CCC(N)=O)C(=O)N[C@H](C(=O)N[C@@H](CC(C)C)C(=O)N[C@@H](C)C(=O)N[C@@H](CCC(N)=O)C(=O)N[C@@H](CCCNC(=N)N)C(=O)N[C@H](C(=O)N[C@@H](C)C(=O)N[C@@H](CCCNC(=N)N)C(=O)N[C@H](C(=O)NCCOCCOCCOCCOCCOCCOCCOCCOCCOCCOCCOCCOCCOCCOCCOCCOCCOCCOCCOCCOCCOCCOCCOCCOCCOCCOCCOCCOCCC(N)=O)[C@@H](C)O)C(C)C)C(C)C` [[^18F]AlF 1, [^18F]AlF NOTA-αvβ6-BP] the “injected radioactivity remaining in the body (decay corrected)” value [1] was 21.7 ± 3.4%, the “binding to BxPC-3 cells (of total radioactivity)” value [2] was 45.1 ± 0.7% and the “internalization into BxPC-3 cells (of total radioactivity)” value [2] was 31.5 ± 1.3%. The “binding to DX3puro cells (of total radioactivity)” value [3] was ≤ 1.2%, the “internalization into DX3puro cells (of total radioactivity)” value [3] was ≤ 0.5% and the remaining at 2 h [4] was ≥ 97%. For the same molecule, the remaining at 2 h [5] was 67%, the tissue uptake ([6]; DX3puro tumor, uptake in DX3puro tumor, all time points (1, 2, 4 h p.i.)) was ≤ 0.3 %ID/g and the tissue uptake at 1 h ([6]; DX3puroβ6 tumor, uptake in DX3puroβ6 tumor, n = 3–4, mean ± SD) was 2.2 ± 0.5 %ID/g. For the same molecule, the tissue uptake at 4 h ([6]; DX3puroβ6 tumor, uptake in DX3puroβ6 tumor, 4 h p.i., n = 3–4, mean ± SD) was 3 ± 0.7 %ID/g and the tissue uptake at 1 h ([6]; blood, blood radioactivity, DX3puroβ6/DX3puro model) was ≤ 0.1 %ID/g.
